HSF1 activator – HSF-1 activators, primary screen, NIH3T3-HGL cells, MG132 stress, luminescence, single point; NIH3T3-HGL HSF-1 luciferase reporter, 8 h; 100% = twice DMSO control signal; activation, % at 9 µM; 1.7% of 300,000 active;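 active = mean replicate activation of at least 50% with a set share of replicates each reaching 50%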
CHT allo act – CHT positive allosteric modulators, primary screen, cell-based, membrane potential dye, choline EC20; CHT-expressing cells; active compounds read high; LV-AA mutant CHT in HEK293 cells; B-score at 10 µM; 0.49% of 310,000 active;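 active = initial fluorescence not abnormally high and integrated response B-score, plate-corrected, over 3 SD above library mean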
Target sequence (Q9GZV3 whole entry, looked up): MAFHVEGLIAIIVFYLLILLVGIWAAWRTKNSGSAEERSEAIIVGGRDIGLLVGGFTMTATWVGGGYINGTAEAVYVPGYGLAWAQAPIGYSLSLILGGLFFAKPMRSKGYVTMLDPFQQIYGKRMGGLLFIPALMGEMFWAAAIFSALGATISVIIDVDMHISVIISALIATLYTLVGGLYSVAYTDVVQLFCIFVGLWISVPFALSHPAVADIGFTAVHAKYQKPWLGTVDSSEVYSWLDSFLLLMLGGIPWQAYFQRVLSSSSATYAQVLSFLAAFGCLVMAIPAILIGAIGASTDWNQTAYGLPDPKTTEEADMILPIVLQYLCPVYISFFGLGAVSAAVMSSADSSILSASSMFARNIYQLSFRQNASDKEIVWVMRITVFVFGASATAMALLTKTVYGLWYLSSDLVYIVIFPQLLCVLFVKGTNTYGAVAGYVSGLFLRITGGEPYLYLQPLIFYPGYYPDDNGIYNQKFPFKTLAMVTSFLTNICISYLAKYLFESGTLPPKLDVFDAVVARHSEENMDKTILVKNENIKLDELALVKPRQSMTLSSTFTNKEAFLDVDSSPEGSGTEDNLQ
HSF1 inh – HSF1 inhibitors in luciferase reporter cells, primary screen, cell-based, NIH3T3, luminescence; NIH3T3-HGL HSE-luciferase, MG132-induced, luminescence 8 h; active compounds read low; activity change, negative = inhibition, % at 7.5 µM (by protocol); 0.77% of 300,000 active;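 active = more than half of replicate wells show activity change below -50%, luminescence cut by over half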;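 also: luciferase reports HSF-1 transcriptional activity via heat shock element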
Hep lipid drop – inhibitors of hepatocyte lipid droplet formation, primary screen, imaging, high-throughput imaging, BODIPY stain; 0.4% of 240,000 active; AML12 mouse hepatocytes, oleate lipid droplets; AID 1656, 2009; inhibition, % at 6.5 µM;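 active = lipid droplet intensity inhibited by at least 50%, with more than 500 cells counted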
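Test system: AML12 mouse liver cells; schedule: overnight exposure; technique: high-content imaging of BODIPY-stained droplets and DAPI nuclei; read-out: % inhibition of corrected integrated BODIPY droplet signal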
PHOSPHO1 block – PubChem AID 1565 | 1.1% of 290,000 active | Phosphoethanolamine/phosphocholine phosphatase (Homo sapiens), Q8TCT1 | inhibition, % at 13.3 µM | recombinant PHOSPHO1, absorbance phosphatase assay; in the data active = inhibition above about 60%
CHT inh – inhibitors of human choline transporter CHT; High affinity choline transporter 1 (Homo sapiens), Q9GZV3; CHT-expressing cells, membrane potential dye, choline response; active compounds read low; B-score at 10 µM; 0.86% of 310,000 active; AID 488975, 2010;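 active = B-score over 3 SD under the library average, and starting fluorescence ratio not unusually high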;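 also: choline stimulus applied at its EC90 after an EC20 pre-addition; B-score computed on integrated fluorescence ratio after choline addition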
Large screens that a line does not name were inactive. Only some compounds are listed: those with a hit (about 4.9% of all), similar ones and a draw of the others.

COc1ccc(C(=O)N/N=C/c2cc3ccccc3[nH]c2=S)cc1	PHOSPHO1 block 91
COc1ccc(CN2CCN(CC3CC3)CC2CCO)cc1C (configuration not stated)	none
Cc1[nH]c2ccccc2c1C(=O)CSC(=S)N1CCCCC1	HSF1 activator 54
O=C(O)CCn1c(=O)[nH]c(=O)n(CCC(=O)O)c1=O	none
CCn1c(CC(C)C)n[nH]c1=S	HSF1 activator 59 (no result: Hep lipid drop)
Cc1ccc(N(C)C(=O)CN(C)S(=O)(=O)c2ccc3c(c2)n(C)c(=O)c(=O)n3C)cc1	HSF1 inh -91
CC(C)(C)c1[nH]nc2c1C(c1ccsc1)C(C#N)=C(N)O2 (configuration not stated)	none
CC(Sc1ccccc1)C(=O)Nc1ccc(S(=O)(=O)N2CCOCC2)cc1 (configuration not stated)	none
O=C(Cn1nnc2ccccc21)NNC(=S)NC1CCCCC1	HSF1 inh -65
CCOc1ccc(NC(=O)c2cc3ccccc3cc2O)cc1	none
CCn1c(CN2CCN(c3ccc(Cl)cc3)CC2)nc2ccccc21	none (no result: HSF1 activator, HSF1 inh)
COc1cccc(Nc2nc(N)c([N+](=O)[O-])c(NCc3ccccc3)n2)c1	HSF1 activator 70
CCCN1CCN(C(=O)c2oc3ccccc3c2NC(=O)COc2ccc(OC)cc2)CC1	none
CCN(CC)c1ccc(/C=N/NC(=O)CNC(=O)C2COc3ccccc3O2)c(O)c1 (configuration not stated)	none
O=C(Nc1ccccc1)c1nnsc1S(=O)c1ccc(Cl)cc1 (configuration not stated)	HSF1 activator 157, PHOSPHO1 block 93 (no result: Hep lipid drop)
O=C1N=C(N2CCCC2)S/C1=C\C=C\c1ccccc1	HSF1 inh -76
CCOc1ccc(NS(=O)(=O)c2ccc(NC(C)=O)c(OC)c2)cc1	none
CCCc1cc(=O)oc2c(C)c(OCC(=O)NCCCN3CCOCC3)ccc12	none
CCc1[nH]nc2c1C(c1ccsc1)C(C#N)=C(N)O2 (configuration not stated)	HSF1 activator 53
Cc1ccc(NS(=O)(=O)c2ccc(C(=O)N3CCCCCCC3)cc2)cc1	none
Cc1c(OCC(=O)NC2CC(C)(C)NC(C)(C)C2)ccc2c3c(c(=O)oc12)CCC3	none
CCN(c1ccccc1)S(=O)(=O)c1ccc(Cl)c(NC(=O)Nc2ccc(Cl)cc2C#N)c1	none
CS(=O)(=O)c1ccccc1C(=O)N1CCN(Cc2ccccc2)CC1	PHOSPHO1 block 73
CCCCn1c(SCC(=O)Nc2ccc(NC(C)=O)cc2)nc2ccccc2c1=O	none
Cc1ccc(-n2nnnc2SCC(=O)c2cc(C)n(-c3cc(C)on3)c2C)c(C)c1	PHOSPHO1 block 75.4 (no result: Hep lipid drop)
N#Cc1ccccc1NC(=O)COc1ccc2c(c1)OCO2	HSF1 activator 88
Cn1c(CNC(=O)c2ccccc2)nnc1SCC(=O)N1CCN(c2ccccc2)CC1	none
Cc1ccc(NC(=O)c2noc3c2CCc2ccccc2-3)cc1	HSF1 activator inconclusive
CC(C)CNC(=O)c1cccc(NC(=O)c2ccc3c(c2)C(=O)N(C)C3=O)c1	none
Cc1ccc(OCCn2c(=O)n(C)c3ccccc32)cc1	HSF1 activator 59
CC(=O)c1ccc(N=Nc2c(C)[nH]n(-c3ccccc3)c2=O)cc1	none
Cc1ccc(OCC(=O)NNC(=O)c2cccnc2)cc1	none (no result: Hep lipid drop)
O=C(CN1CCN(c2ccc(O)cc2)CC1)Nc1cc(S(=O)(=O)N2CCCC2)ccc1Cl	HSF1 inh -56.4
COc1cc(/C=N/Nc2nc3ccccc3s2)ccc1OC(=O)c1ccccc1F	HSF1 activator 84.7
Cc1cccc2nc(=S)n(C(=O)c3ccco3)n12	none
Clc1ccc(-c2nnc(SCc3ccon3)o2)c(Cl)c1	HSF1 activator 58.2
COc1ccc(Cc2nc(C(=O)Nc3ccccc3)cs2)cc1	HSF1 activator 58.9
COc1cc(/C=C/C(=O)c2c(O)ccc3c(C)cc(=O)oc23)ccc1O	HSF1 activator 113
CCCn1c(N2CCN(CC(=O)NCc3cccs3)CC2)nc2ccccc21	HSF1 inh -72
CCn1c(=S)sc2c(=O)n(CC(=O)Nc3ccc(OC)c(Cl)c3)c(C)nc21	none
c1ccc(SCc2cc(-c3ccccc3)no2)cc1	HSF1 activator 67

Screening data: PubChem, several laboratories
